Diaphorase act = activates diaphorase or chemically reduces, flagging diaphorase assay artifacts; Diaphorase/resazurin coupled assay, resorufin fluorescence, 16 min; active compounds read high; 1 = vehicle wells, 0 = NADH-free wells; activation factor at 20 µM; 190,000 tested, 0.005% active; AID 1229;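 active means diaphorase activity raised at least twofold by the compound at 20 µM; inactive means activation factor below 2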
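Assay system: bacterial diaphorase enzyme (C. kluyveri) / Input: enzyme 0.07 U/mL final / Medium: 50 mM HEPES pH 7.4 with 4.542 mM MgCl2, 0.005% Tween 20 / Doses: single compound dose of 20 µM, 1% DMSO final / Incubation: 16 min enzyme reaction, ambient temperature / Signal: fluorescence, excitation 544 nm and emission 590 nm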
PfGluPho inh = PfG6PD (Plasmodium falciparum) enzyme inhibition. PfGluPho enzyme, NADPH resazurin-diaphorase fluorescence. inhibition, % at 20 µM. 350,000 tested, 0.78% active. AID 504690;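 active means inhibition reaching at least a set limit at 20 µM in the primary screen, cut at about 59% in these data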;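 further: 0% = DMSO wells with substrate and 100% = DMSO wells lacking glucose-6-phosphate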
HKDC1 inh = blocks human hexokinase HKDC1 activity | Q2TB90 | recombinant HKDC1, G6PDH/diaphorase resazurin coupled fluorescence | inhibition, % at 20 µM | 340,000 tested, 0.16% active | AID 493160;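 active means inhibition above about 35% when tested at 20 µM, limit read from the data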;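 further: plate controls were DMSO wells with enzyme for no effect and DMSO wells lacking enzyme for full effect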
Target sequence (Q2TB90 whole entry, looked up): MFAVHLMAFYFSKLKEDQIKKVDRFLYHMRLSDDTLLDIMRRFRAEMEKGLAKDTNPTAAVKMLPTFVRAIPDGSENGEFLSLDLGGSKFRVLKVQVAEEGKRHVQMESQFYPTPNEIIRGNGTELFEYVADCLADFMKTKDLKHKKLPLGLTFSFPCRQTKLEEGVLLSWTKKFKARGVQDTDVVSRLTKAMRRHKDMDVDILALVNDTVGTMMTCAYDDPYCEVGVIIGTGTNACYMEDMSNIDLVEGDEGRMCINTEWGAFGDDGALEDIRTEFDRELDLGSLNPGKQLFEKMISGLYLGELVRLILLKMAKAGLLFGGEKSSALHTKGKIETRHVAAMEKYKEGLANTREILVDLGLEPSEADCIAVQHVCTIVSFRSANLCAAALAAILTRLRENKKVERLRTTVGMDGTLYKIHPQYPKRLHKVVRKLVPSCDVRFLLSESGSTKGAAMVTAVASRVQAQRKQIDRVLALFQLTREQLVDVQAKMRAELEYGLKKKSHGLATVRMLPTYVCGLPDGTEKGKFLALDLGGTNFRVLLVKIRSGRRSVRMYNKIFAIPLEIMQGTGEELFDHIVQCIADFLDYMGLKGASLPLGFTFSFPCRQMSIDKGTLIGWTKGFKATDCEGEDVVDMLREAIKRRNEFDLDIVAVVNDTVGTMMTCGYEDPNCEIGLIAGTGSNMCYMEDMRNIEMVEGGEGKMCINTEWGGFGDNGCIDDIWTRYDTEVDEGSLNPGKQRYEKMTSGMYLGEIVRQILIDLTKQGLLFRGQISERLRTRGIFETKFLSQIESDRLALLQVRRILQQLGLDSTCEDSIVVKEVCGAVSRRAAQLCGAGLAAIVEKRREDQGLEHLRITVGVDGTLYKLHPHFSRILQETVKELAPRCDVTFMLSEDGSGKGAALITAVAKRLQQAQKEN
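Test system: HK5 enzyme. Quantity: 5 µg/mL HK5 final. Reagent: glucose and ATP substrates. Schedule: 90 min reaction incubation at room temperature, dark. Technique: resazurin-to-resorufin fluorescence via G6PDH and diaphorase coupling, 525/613 nm. Control set: DMSO wells with and without enzyme mix.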
G6PDH CS = counter-screen for G6PDH assay hits: L. mesenteroides G6PDH inhibition. inhibition, % at 5 µM. Purified L. mesenteroides G6PDH, diaphorase/resazurin coupled fluorescence, 45 min. 200,000 tested, 0.12% active; in the data active means inhibition above about 50%
Diaphorase inh = inhibits diaphorase or chemically oxidizes, flagging diaphorase assay artifacts | diaphorase resazurin-to-resorufin fluorescence, NADH, 16 min; bacterial (C. kluyveri) enzyme, not human | inhibition, % at 20 µM | 190,000 tested, 0.69% active;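 active means primary screen inhibition at 20 µM above a set limit, cut at about 50% in these data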;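 further: plate controls were DMSO with full reaction for no effect and wells lacking NADH for full effect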
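Test system: Clostridium kluyveri diaphorase enzyme / Quantity: diaphorase at 0.14 U/mL in enzyme working solution / Incubation: 16-min room-temperature incubation before reading / Benchmarks: NADH-free wells as positive control, DMSO-only neutral wells / Signal: resorufin fluorescence 544/590 nm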
HKDC1 act conf = HKDC1 (human) activation, single-dose confirmed. shares compounds with HKDC1 inh. recombinant HKDC1, G6PDH/diaphorase resazurin fluorescence; active compounds read low. inhibition, % at 20 µM. 740 tested, 14% active;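 active means inhibition at or below a set negative limit, negative inhibition meaning the enzyme was activated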
PfGluPho conf = confirmation of Plasmodium falciparum G6PD inhibitors; 2,400 tested, 34% active; recombinant PfGluPho, NADPH-diaphorase-resazurin fluorescence; shares compounds with PfGluPho inh; inhibition, % at 20 µM; AID 504753;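 active means inhibition of at least 50% at 20 µM in any single replicate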;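 further: 0% = DMSO with substrate and 100% = DMSO lacking glucose-6-phosphate substrate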
Diaphorase 10uM = inhibits diaphorase or oxidizes, flagging false PfG6PD hits; inhibition, % at 20 µM; 820 tested, 39% active; shares compounds with PfGluPho inh; AID 504862; diaphorase-coupled resazurin reduction, fluorescence, NADPH 10 uM;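 active means average inhibition reaching 50% or more with the compound at 20 µM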;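 further: resorufin red fluorescence formed as diaphorase reduces resazurin using NADPH; 0% = DMSO with enzyme and 100% = DMSO without enzyme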
Diaph ctr 30uM = diaphorase inhibition or oxidation at 30 uM NADPH | shares compounds with PfGluPho inh | Diaphorase/resazurin coupled assay, resorufin fluorescence | inhibition, % at 20 µM | 820 tested, 29% active | AID 504863;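 active means inhibition averaging 50% or more, tested at 20 µM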;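 further: 0% = DMSO with enzyme and 100% = DMSO wells lacking diaphorase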
* = called active by the depositor; nt = no result given. In the library only some 1.2% were active in any assay of this set; here they are far more common.

SMILES | Diaphorase act | PfGluPho inh | HKDC1 inh | G6PDH CS | Diaphorase inh | HKDC1 act conf | PfGluPho conf | Diaphorase 10uM | Diaph ctr 30uM
CCC(=O)Nc1ccc(C(=O)NNC(=O)c2cc(OC)c(OC)c(OC)c2)cc1 | 0.9 | 1 | -7 | 2 | 11 | nt | nt | nt | nt
O=C(O)CCCNc1cc(N2CCN(C(=O)c3ccco3)CC2)c2noc3c2c1C(=O)c1ccccc1-3 | nt | 35 | 22 | nt | nt | nt | nt | nt | nt
CCc1ccc(S(=O)(=O)/N=C2\C=C(Nc3cccc(C(=O)O)c3)C(=O)c3ccccc32)cc1 | nt | 61* | 53* | nt | nt | 65 | 41 | nt | nt
CCOc1cc(C2Nc3cccc4cccc(c34)N2)ccc1O | 0.6 | 8 | 20 | 10 | 37 | nt | nt | nt | nt
CC(=O)Oc1cccc2c1C(=O)c1c(OC(C)=O)cc(C(=O)O)cc1C2=O | 0.8 | -7 | 21 | 20 | 19 | nt | nt | nt | nt
COc1ccc2nc(NN=C(C)c3ccccn3)cc(C)c2c1 | nt | 12 | -3 | nt | nt | nt | nt | nt | nt
C=CCN(CC=C)Cc1c(O)ccc2c1oc(=O)c1ccccc12 | nt | 30 | 34 | nt | nt | 23 | nt | nt | nt
Cc1nn(C)cc1S(=O)(=O)N1CCN(c2ccccc2)CC1 | nt | 0 | -3 | nt | nt | nt | nt | nt | nt
CC(C)(C)NC(=O)NC(=O)COC(=O)c1cccc(OC(F)F)c1 | 1.1 | 10 | -4 | 2 | -7 | nt | nt | nt | nt
CC(C)Cn1c(N)c(C(=O)CSc2ncn[nH]2)c(=O)n(C)c1=O | nt | 5 | 2 | nt | nt | nt | nt | nt | nt
Cc1cc(O)c(-c2cc(O)c(C)cc2O)cc1O | nt | 112* | 45* | nt | nt | 24 | 110* | 73* | 22
CCN(CC)c1ccc(C(=C2C=CC(=[N+](CC)CC)C=C2)c2ccc(N(CC)CC)cc2)cc1 | nt | 92* | 54* | nt | nt | 12 | 85* | 35 | 22
CC1=NOC(=O)/C1=C\c1ccc(-c2ccc(Cl)cc2Cl)o1 | 0.9 | 70* | 54* | 0 | 13 | 47 | -26 | nt | nt
CCN(CC)CCNc1cc(C)nc2c1C(=O)C(=O)C=C2N1CCCCC1 | nt | 75* | 45* | 51* | nt | 58 | 47 | nt | nt
C[C@H](CO)N1C[C@H](C)[C@@H](CN(C)Cc2ccc3c(c2)OCCN3C)OCc2cnnn2CCCC1=O | nt | 0 | nt | nt | nt | nt | nt | nt | nt
O=[N+]([O-])c1ccc(N/N=C/c2ccc(O)c(O)c2O)c(S(=O)(=O)N2CCOCC2)c1 | 0.1 | 66* | 38* | 24 | 88* | 9 | 62* | 30 | 28
O=C(Nc1ccc2nsnc2c1)N1CCCCC1 | 0.7 | -1 | 5 | 11 | 32 | nt | nt | nt | nt
N=C1N(c2ccccc2)C(=S)C(=Nc2ccccc2)N1c1ccccc1 | nt | 65* | -77 | nt | nt | 4 | 26 | nt | nt
CCc1ccc(S(=O)(=O)/N=C2\C=C(Nc3ccc(O)cc3)C(=O)c3ccccc32)cc1 | nt | 94* | 32 | nt | nt | 6 | 32 | nt | nt
COC(=O)CCC(=O)Nc1sc(Cc2ccccc2)c(C)c1C(N)=O | nt | 75* | -44 | 9 | nt | -23 | 63* | 27 | -2
CCC(C)C(N)C1=NC(C(=O)N[C@@H](CC(C)C)C(=O)N[C@H](CCC(=O)[O-])C(=O)N[C@H](C(=O)N[C@H]2CCCCNC(=O)[C@H](CC(N)=O)NC(=O)[C@@H](CC(=O)[O-])NC(=O)[C@H](Cc3cnc[nH]3)NC(=O)[C@@H](Cc3ccccc3)NC(=O)[C@H]([C@@H](C)CC)NC(=O)[C@@H](CCCN)NC2=O)[C@@H](C)CC)CS1.[Zn+2] (stereo partly specified) | nt | 64* | 92* | nt | nt | 75 | 26 | nt | nt
Cc1nnc(SC(=O)N2c3ccccc3Sc3ccccc32)s1 | 0.6 | -2 | 33 | -23 | 37 | -11 | nt | nt | nt
Cc1cc(C)c2c(=N)c3ccccc3n(CCCCCCCCn3c4ccccc4c(=N)c4c(C)cc(C)nc43)c2n1 | nt | 76* | 74* | nt | nt | 23 | 51* | 3 | 0
CC(C)C[C@H]1COCCS(=O)(=O)N1Cc1cccc(F)c1 | nt | -1 | 5 | nt | nt | nt | nt | nt | nt
O=C1C(=O)c2c(C(=O)c3ccccc3)coc2-c2ccccc21 | 0.4 | 117* | 51* | 61* | 62* | 53 | 107* | 94* | 100*
Cc1ccc(S(=O)(=O)N(C(=O)c2ccncc2)c2ccc(OC(=O)c3ccncc3)c3ccccc23)cc1 | 0.7 | 74* | 32 | -15 | 33 | 16 | 56* | 16 | -10

Screening data (PubChem BioAssay)
